The record followed here is ChEMBL document CHEMBL1137786, “Design, synthesis, biological evaluation, and structure-activity relationship (SAR) discussion of dipeptidyl boronate proteasome inhibitors, part I: comprehensive understanding of the SAR of alpha-amino acid boronates” (J Med Chem, 2009).

The nature of assay [1]: Inhibition of chymotrypsin-like activity of human 20s proteasome beta 5 subunit assessed as hydrolysis of fluorogenic substrate.
For the next assay, the system named is NCI-H460. Nature of the assay: Cytotoxicity against human H460 cells after 72 hrs by MTT assay. Conditions: NCI-H460, 72 h. Type of assay: functional, cell-based. The gist of the method:
(§1)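 BGC-823, KB, NCI-H460, HepG2 and SW-480 cells were maintained in RPMI 1640 with 10% FBS at 37 °C, 5% CO2. MTT added from a 5 mg/mL solution for 4 h at 37 °C. Formazan dissolved in DMSO after centrifugation, A540 read.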
Background: Formazan colour is commonly taken as a measure of viable cells.

The next assay concerns SW480. Nature of the assay: Cytotoxicity against human SW480 cells after 72 hrs by MTT assay. The class given is functional, cell-based. The settings on record: SW480, 72 h. The gist of the method: as §1
Another assay concerns SK-OV-3. Nature of the assay: Cytotoxicity against human SKOV3 cells after 72 hrs by MTT assay. Type of assay: functional, cell-based. Conditions: SK-OV-3, 72 h. The gist of the method:
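SKOV-3 cells were cultured in McCoy's 5A with 10% FBS at 37 °C, 5% CO2. MTT added from a 5 mg/mL solution for 4 h at 37 °C. Formazan dissolved in DMSO, absorbance measured at 540 nm.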

The next assay concerns A549. The assay can be described thus: Cytotoxicity against human A549 cells after 72 hrs by MTT assay. The class given is functional, cell-based. The settings on record: A549, 72 h. The gist of the method:
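A549 cells were cultured in F12-K with 10% FBS at 37 °C, 5% CO2. MTT from a 5 mg/mL solution added for 4 h at 37 °C. Medium removed after centrifugation, formazan taken up in DMSO, read at 540 nm.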

For a further assay, the system named is HeLa. The assay can be described thus: Cytotoxicity against human HeLa cells after 72 hrs by MTT assay. Type of assay: functional, cell-based. The gist of the method:
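HeLa cells were cultured in EMEM with 10% FBS at 37 °C, 5% CO2. MTT added from a 5 mg/mL solution for 4 h at 37 °C. Plates centrifuged, formazan dissolved in DMSO, A540 read.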

The test system of the next assay is KB. Nature of the assay: Cytotoxicity against human KB cells after 72 hrs by MTT assay. Type of assay: functional, cell-based. The gist of the method:
as §1

The test system of another assay is HepG2. The assay can be described thus: Cytotoxicity against human HepG2 cells after 72 hrs by MTT assay. Type of assay: functional, cell-based. The settings on record: HepG2, 72 h. The gist of the method:
as §1

A further assay concerns BGC-823. The assay can be described thus: Cytotoxicity against human BGC823 cells after 72 hrs by MTT assay. Type of assay: functional, cell-based. Conditions: BGC-823, 72 h. The gist of the method:
as §1

A further assay concerns HL-60. Nature of the assay: Cytotoxicity against human HL60 cells after 72 hrs by MTT assay. The class given is functional, cell-based. Conditions: HL-60, 72 h. The gist of the method:
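HL-60 cells grown in IMDM with 20% FBS at 37 °C, 5% CO2. MTT added from a 5 mg/mL solution for 4 h at 37 °C. Plates centrifuged, medium discarded, formazan dissolved in DMSO, absorbance read at 540 nm.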

Another assay deals with U-266. The assay can be described thus: Cytotoxicity against human U266 cells after 72 hrs by MTT assay. The class given is functional, cell-based. Conditions: U-266, 72 h. The gist of the method:
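U266 myeloma cells were grown in RPMI 1640 with 15% FBS at 37 °C, 5% CO2. MTT added from a 5 mg/mL solution for 4 h at 37 °C. Plates centrifuged, formazan dissolved in DMSO, absorbance at 540 nm.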

What is called IC50 is the midpoint of a concentration-inhibition curve. For the compound `CC(C)C[C@H](NC(=O)[C@H](Cc1ccccc1)NC(=O)[C@H]1CCCc2ccccc21)B(O)O`, the IC50 in [1] was 1.2 nM; in the assay on NCI-H460 it was 36 nM; in the assay on SW480 it was 30 nM; with SK-OV-3, 40 nM; with A549 it was 38.5 nM; in the assay with HeLa it was 37.5 nM. Besides, the IC50 in the assay with KB is 70 nM; with HepG2, 60 nM; in the assay on BGC-823, 580 nM; in the assay on HL-60 it was 9.55 nM; with U-266, 2.28 nM.

`CC(C)C[C@H](NC(=O)[C@H](Cc1ccccc1)NC(=O)c1cccc2c1CCCC2)B(O)O`: the IC50 in assay [1] is 1.6 nM; in the assay on NCI-H460, 21.5 nM; with SW480 it was 30 nM; in the assay with SK-OV-3 it was 60 nM; with A549 it was 40.5 nM; in the assay on HeLa it was 23.2 nM. Besides, the IC50 amounted to 9.8 nM with KB; 13.1 nM in the assay on HepG2; 1210 nM in the assay with BGC-823; 9.25 nM in the assay with HL-60; 2.95 nM in the assay with U-266.
